One test has as its target Nucleic Acid. Nature of the test: In vitro inhibitory concentration against DNA gyrase from Micrococcus luteus […]. It is filed as nucleic-acid assay. In short, it runs like this:
(§1)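 Purified DNA gyrase, isolated from Escherichia coli H560 or Micrococcus luteus; IC50 in µg/mL, averaged over triplicate runs.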

Test [1] deals with Escherichia coli. Nature of the test: In vitro minimum inhibitory concentration against Escherichia coli SS was determined. The test is classed as functional. In short, it runs like this: (§2)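 Two-fold agar dilution series; MIC taken as the average of triplicate runs. Tested against intact Gram-positive and Gram-negative bacteria.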
A further test has as its target DNA gyrase (Escherichia coli, UniProt P0AES4+P0AES6). The test is described as follows: In vitro inhibitory concentration against DNA gyrase from Escherichia coli H560. The test is classed as protein-complex assay. In short, it runs like this:
as §1

A further test has as its system Micrococcus luteus. Nature of the test: In vitro minimum inhibitory concentration against Micrococcus luteus 9341 was determined. It is filed as functional. The procedure, abridged:
as §2

Test [2] concerns Escherichia coli. The test is described as follows: In vitro minimum inhibitory concentration against Escherichia coli H560 was determined. It is filed as functional. The procedure, abridged:
as §2

The subject of test [3] is Escherichia coli. The test is described as follows: In vitro minimum inhibitory concentration against Escherichia coli Juhl was determined. It is filed as functional. The procedure, abridged:
as §2

In the next test the test system is Pseudomonas aeruginosa. The test is described as follows: In vitro minimum inhibitory concentration against Pseudomonas aeruginosa was determined. The test is classed as functional. In short, it runs like this:
as §2

A further test concerns Staphylococcus aureus. The test is described as follows: In vitro minimum inhibitory concentration against Staphylococcus aureus ATCC 6538P was determined. It is filed as functional. In short, it runs like this: as §2
Test [4] is described as follows: In vitro minimum inhibitory concentration against […] faecium ATCC 8043 was determined. The test is classed as functional. The procedure, abridged:
as §2

Test [5] relates to Escherichia coli. Nature of the test: In vitro minimum inhibitory concentration against Escherichia coli KNK 437 was determined. The test is classed as functional. In short, it runs like this:
as §2

SMILES strings stand for the structures. Converted amounts (≈) assume the structure as drawn.

As usually defined, the IC50 is the concentration that inhibits the measured activity by half. High values mean weaker potency in that assay, low ones greater potency in that assay. Usually MIC stands for the smallest concentration in the dilution series that meets the test's criterion for growth inhibition. Regarding `C[C@H]1Cc2ccccc2-c2cc(=O)c(C(=O)O)cn21`, the IC50 is over 250 µg/mL on Nucleic Acid and 78.3 µM at DNA gyrase. In addition, the MIC against Escherichia coli [1] was 1.56 µg/mL (≈ 6.11 µM); against Micrococcus luteus, over 100 µg/mL; in the test on Escherichia coli [2] it was 25 µg/mL (≈ 97.9 µM); in the test with Escherichia coli [3], 25 µg/mL (≈ 97.9 µM); in the test with Pseudomonas aeruginosa it was 50 µg/mL (≈ 196 µM); in the test on Staphylococcus aureus it was 50 µg/mL (≈ 196 µM). Besides, the MIC (in [4]; against Escherichia coli [5]) was over 100 µg/mL each time.

As to `C[C@@H]1Cc2ccccc2-c2cc(=O)c(C(=O)O)cn21`, the values for the IC50 on Nucleic Acid and against DNA gyrase were over 250 µg/mL and 125 µM, respectively. Further, the MIC in the test with Escherichia coli [1] worked out at 6.25 µg/mL (≈ 24.5 µM); against Micrococcus luteus it was 100 µg/mL (≈ 392 µM); in the test with Escherichia coli [2] it was 50 µg/mL (≈ 196 µM); in the test with Escherichia coli [3], 25 µg/mL (≈ 97.9 µM); with Pseudomonas aeruginosa it was 100 µg/mL (≈ 392 µM); with Staphylococcus aureus it was 25 µg/mL (≈ 97.9 µM). Besides, the MIC (in test [4]; against Escherichia coli [5]) was over 100 µg/mL each time.

With `CC1Cc2cc(N3CCNCC3)c(F)cc2-c2cc(=O)c(C(=O)O)cn21` (stereo not given), the IC50 against DNA gyrase was 83.9 µM. Besides, the minimum inhibitory concentration (MIC) with Escherichia coli [3] was 50 µg/mL (≈ 140 µM); in the test on Pseudomonas aeruginosa, 50 µg/mL (≈ 140 µM); in the test on Staphylococcus aureus it was 25 µg/mL (≈ 70 µM); against Escherichia coli [5] it was 0.2 µg/mL (≈ 0.56 µM).

For the compound `O=C(O)c1cn(C2CC2)c2cc(N3CCNCC3)c(F)cc2c1=O` [CIPROFLOXACIN], the MIC amounted to 0.005 µg/mL (≈ 0.0151 µM) with Escherichia coli [1]; 1.56 µg/mL (≈ 4.71 µM) against Micrococcus luteus; 0.05 µg/mL (≈ 0.151 µM) against Pseudomonas aeruginosa; 0.2 µg/mL (≈ 0.604 µM) in the test on Staphylococcus aureus; 0.78 µg/mL (≈ 2.35 µM) in test [4].

Values taken from ChEMBL document CHEMBL1142671, “Chiral DNA gyrase inhibitors. 3. Probing the chiral preference of the active site of DNA gyrase. Synthesis of 10-fluoro-6-methyl-6,7-dihydro-9-piperazinyl- 2H-benzo[a]quinolizin-20-one-3-carboxylic acid analogues” (J Med Chem, 2005).
